The text below walks through data of ChEMBL document CHEMBL1949649, “5-sulfonyl-benzimidazoles as selective CB2 agonists-part 2” (Bioorg Med Chem Lett, 2012).

For one series, the target named is Cannabinoid receptor 1 (Homo sapiens, UniProt P21554). As to the kind of experiment: Agonist activity at human CB1 receptor. The class given is functional.
Another series concerns the target Cannabinoid receptor 2 (Homo sapiens, UniProt P34972). As to the kind of experiment: Agonist activity at human CB2 receptor. The class given is functional.
Series [1] in a line: Drug metabolism in human liver microsomes after 15 mins. As to conditions: read-out: Drug metabolism. The class given is ADME, Microsome.
Series [2] has as its system Rattus norvegicus. The experiment in a line: Toxicity in rat chronic constriction injury-induced neuropathic pain model assessed as tolerance at 40 mg/kg/day, sc after 5 to 8 days. The class given is organism-based. More on the design: route subcutaneous. The conditions noted are these: in vivo. In short, it runs like this: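 Chronic constriction injury of rats (n = 7 per group); daily subcutaneous dosing over repeated days, with morphine as comparator. Cold allodynia read as lifting on a cold plate at 0 °C for 4 min.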

Series [3] is described as follows: Kinetic solubility of the compound at pH 7.4. The class given is physicochemical. As to conditions: buffer, read-out: Kinetic_solubility.
Series [4] relates to Rattus norvegicus. As to the kind of experiment: Toxicity in rat assessed as decrease in body temperature at 10 mg/kg, ip by modified tetrad test. Further details: dose 10 mg/kg, route intraperitoneal. The class given is organism-based. The conditions noted are these: in vivo.

Each structure is given as a SMILES string.

Cannabinoid receptor 2, sequence (P34972 whole entry): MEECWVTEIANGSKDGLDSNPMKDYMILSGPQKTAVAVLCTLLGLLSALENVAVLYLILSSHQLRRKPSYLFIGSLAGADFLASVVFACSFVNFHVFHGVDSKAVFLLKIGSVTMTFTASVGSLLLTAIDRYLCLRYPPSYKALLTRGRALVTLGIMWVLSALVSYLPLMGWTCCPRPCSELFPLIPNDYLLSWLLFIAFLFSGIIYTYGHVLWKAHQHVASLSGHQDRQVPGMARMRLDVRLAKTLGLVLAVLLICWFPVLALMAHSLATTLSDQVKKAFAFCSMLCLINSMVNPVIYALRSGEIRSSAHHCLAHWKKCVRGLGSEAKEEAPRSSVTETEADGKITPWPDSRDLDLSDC
Cannabinoid receptor 1, sequence (P21554 whole entry): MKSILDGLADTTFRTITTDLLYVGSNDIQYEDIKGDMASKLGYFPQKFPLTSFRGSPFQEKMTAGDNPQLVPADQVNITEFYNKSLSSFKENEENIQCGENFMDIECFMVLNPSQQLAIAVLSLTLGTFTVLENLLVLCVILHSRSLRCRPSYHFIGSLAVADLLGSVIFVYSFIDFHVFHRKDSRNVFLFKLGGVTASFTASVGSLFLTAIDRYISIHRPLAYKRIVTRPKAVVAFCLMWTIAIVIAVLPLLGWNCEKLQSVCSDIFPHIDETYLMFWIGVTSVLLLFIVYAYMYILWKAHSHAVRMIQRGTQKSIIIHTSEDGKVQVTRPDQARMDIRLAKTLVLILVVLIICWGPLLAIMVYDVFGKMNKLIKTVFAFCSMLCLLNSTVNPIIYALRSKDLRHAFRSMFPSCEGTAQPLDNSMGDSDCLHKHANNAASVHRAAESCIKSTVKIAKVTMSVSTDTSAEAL

Turning to `CC(=O)NCCCCCc1cc(S(=O)(=O)c2ccc3c(c2)nc(C(C)(C)C)n3CC2CCOCC2)ccn1`, the figures for the EC50 on Cannabinoid receptor 1 and on Cannabinoid receptor 2 were more than 10 µM and 0.0056 µM, respectively. Moreover, in series [1], the metabolised at 0.25 h is 86%.

In the case of `CN1CC[C@]23c4c5ccc(O)c4O[C@H]2[C@@H](O)C=C[C@H]3[C@H]1C5` [MORPHINE], the Activity result in the series on Rattus norvegicus [2] is reported as “Non-toxic”.

On to `COC(=O)N1CCC(Cn2c(C(C)(C)C)nc3cc(S(=O)(=O)CCCC(F)(F)F)ccc32)CC1`, for which the half-maximal effective concentration (EC50) (as a rule, the concentration that produces a half-maximal response) on Cannabinoid receptor 1 is more than 10 µM. Also, the metabolised at 0.25 h in series [1] was 54%.

In the case of `CC(=O)N1CCC(Cn2c(C(C)(C)C)nc3cc(S(=O)(=O)C4CCCC4)ccc32)CC1`, on Cannabinoid receptor 1, the concentration for a half-maximal effect (EC50) is more than 10 µM. In series [1], the metabolised at 0.25 h came out at 87%.

As for `CCS(=O)(=O)c1ccc2c(c1)nc(C(C)(C)C)n2CC1CCN(C(C)=O)CC1`, the figures for the concentration giving a half-maximal response (EC50) at Cannabinoid receptor 1 and on Cannabinoid receptor 2 were more than 10 µM and 0.0084 µM, respectively. Besides, the metabolised at 0.25 h in series [1] was determined as 13%.

In turn, `COCC(=O)N1CCC(Cn2c(C(C)(C)C)nc3cc(S(=O)(=O)CCCC(F)(F)F)ccc32)CC1` returned an EC50 on Cannabinoid receptor 1 of more than 10 µM.

Consider `CC(=O)N1CCC(Cn2c(C(C)(C)C)nc3cc(S(=O)(=O)CCCC(F)(F)F)ccc32)CC1`, for which the results for the EC50 on Cannabinoid receptor 1 and on Cannabinoid receptor 2 were more than 10 µM and 0.013 µM, respectively. Further, in series [1], the metabolised at 0.25 h is 17%.

On Cannabinoid receptor 1, `CC(C)(C)c1nc2cc(S(=O)(=O)CCCC(F)(F)F)ccc2n1CC1CCN(C=O)CC1` returned an EC50 of 5.62 µM. Also, the metabolised at 0.25 h in series [1] is 17%.

With `CCS(=O)(=O)c1ccc2c(c1)nc(C(C)(C)C)n2CC1CCN(C=O)CC1`, the 50% effective concentration (EC50) at Cannabinoid receptor 1 is more than 10 µM; on Cannabinoid receptor 2 it was 0.023 µM. Moreover, the metabolised at 0.25 h in series [1] was determined as 7%.

`COCCCNc1cc(S(=O)(=O)c2ccc3c(c2)nc(C(C)(C)C)n3CC2CCOCC2)ccn1` came in with an EC50 on Cannabinoid receptor 2 of 0.0008 µM. Moreover, the metabolised at 0.25 h in series [1] amounted to 99%.

As for `COCCS(=O)(=O)c1ccc2c(c1)nc(C(C)(C)C)n2CC1CCN(C(C)=O)CC1`, on Cannabinoid receptor 1, the EC50 was more than 10 µM.

With `CC(=O)NCCc1cc(S(=O)(=O)c2ccc3c(c2)nc(C(C)(C)C)n3CC2CCOCC2)ccn1`, the metabolised at 0.25 h in series [1] is 44%.

`CCOc1cc(S(=O)(=O)c2ccc3c(c2)nc(C(C)(C)C)n3CC2CCOCC2)ccn1` gave a concentration for a half-maximal effect (EC50) at Cannabinoid receptor 1 of 1.28 µM. The solubility kinetic in series [3] is less than 1 µM. In addition, the metabolised at 0.25 h in series [1] is 48%.

As to `CC(C)(C)c1nc2cc(S(=O)(=O)CCCC(F)(F)F)ccc2n1CC1CCNCC1`, the EC50 was more than 10 µM on Cannabinoid receptor 1 and 0.24 µM on Cannabinoid receptor 2.

Consider `CC(C)(C)c1nc2cc(S(=O)(=O)c3nccs3)ccc2n1CC1CCN(C=O)CC1`, for which the Activity entry with Rattus norvegicus [4] was “Toxic”. Moreover, the EC50 at Cannabinoid receptor 1 is 0.321 µM; at Cannabinoid receptor 2, 0.0084 µM.
